KCNQ1 act: potentiates or activates the human KCNQ1 potassium channel | P51787 | CHO-K1 KCNQ1, thallium flux FluxOR fluorescence; stronger effect = higher value | B-score at 10 µM | hit rate 0.35% among 310,000 | AID 2648;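 active means fluorescence ratio B-score, a plate-corrected score, at least three library SD, with initial intensity B-score within 5 SD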
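System: Stable KCNQ1 CHO-K1 line | Incubation: 90 min dye loading and 20 min compound exposure, both at room temperature | Measure: Ratio B score | Medium: Assay buffer for compound exposure, DMSO matched across wells | Compound dosing: Single-concentration screen | Probe or stimulus: K+/Tl+ depolarizing stimulus | Measured by: Kinetic FluxOR fluorescence, 10 s baseline plus 110 s post-stimulus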
hERG protect: compounds protecting human hERG from proarrhythmic drug block. CHO-hERG, FluxOR thallium flux, dofetilide IC70 present. activation (rescue from dofetilide block), less the hit threshold, % at 10 µM. hit rate 0.51% among 310,000. AID 1511;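 active means activation above the mean of controls blocked by dofetilide plus 5 SD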;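 further: thallium influx through hERG after potassium depolarization seen as dye fluorescence rise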
Target sequence (Q12809 whole entry, looked up): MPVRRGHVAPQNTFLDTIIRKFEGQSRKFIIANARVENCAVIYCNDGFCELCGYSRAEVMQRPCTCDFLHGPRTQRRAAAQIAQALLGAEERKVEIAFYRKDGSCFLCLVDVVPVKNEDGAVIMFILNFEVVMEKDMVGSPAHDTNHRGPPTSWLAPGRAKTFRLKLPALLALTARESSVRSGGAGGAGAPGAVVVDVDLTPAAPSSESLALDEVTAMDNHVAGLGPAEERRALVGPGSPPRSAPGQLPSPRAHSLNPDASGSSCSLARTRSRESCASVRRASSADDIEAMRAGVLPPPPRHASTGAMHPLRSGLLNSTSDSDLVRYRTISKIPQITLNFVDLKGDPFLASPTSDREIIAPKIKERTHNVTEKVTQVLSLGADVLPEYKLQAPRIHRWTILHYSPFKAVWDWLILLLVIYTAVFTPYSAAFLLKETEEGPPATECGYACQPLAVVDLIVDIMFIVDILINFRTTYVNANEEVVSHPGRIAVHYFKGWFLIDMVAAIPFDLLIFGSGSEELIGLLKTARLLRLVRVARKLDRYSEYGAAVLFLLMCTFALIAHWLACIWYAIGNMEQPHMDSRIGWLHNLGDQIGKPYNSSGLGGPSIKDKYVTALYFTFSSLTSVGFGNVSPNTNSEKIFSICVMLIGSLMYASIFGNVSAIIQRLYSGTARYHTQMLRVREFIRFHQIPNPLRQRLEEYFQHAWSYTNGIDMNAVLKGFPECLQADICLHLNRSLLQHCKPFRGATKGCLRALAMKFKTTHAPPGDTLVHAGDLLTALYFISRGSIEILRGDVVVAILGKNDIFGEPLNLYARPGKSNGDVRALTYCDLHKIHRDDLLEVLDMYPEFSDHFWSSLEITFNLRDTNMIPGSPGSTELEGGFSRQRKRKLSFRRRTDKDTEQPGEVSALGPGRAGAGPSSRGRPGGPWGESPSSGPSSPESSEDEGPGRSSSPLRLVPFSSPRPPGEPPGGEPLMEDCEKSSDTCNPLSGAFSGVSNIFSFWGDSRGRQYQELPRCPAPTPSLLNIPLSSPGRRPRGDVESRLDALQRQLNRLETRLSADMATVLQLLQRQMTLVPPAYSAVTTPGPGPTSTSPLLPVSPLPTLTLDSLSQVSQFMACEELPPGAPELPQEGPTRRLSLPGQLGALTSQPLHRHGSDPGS
KCNQ1 block: inhibitors of human KCNQ1 potassium channel | B-score at 10 µM | hit rate 1.3% among 310,000 | CHO-K1 KCNQ1, FluxOR thallium flux fluorescence; stronger effect = higher value | P51787 | AID 2642;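 active means compounds whose thallium flux B-score, printed positive for inhibition, exceeds three library SD while starting fluorescence stays within three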;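 further: channel opened by potassium depolarization with thallium stimulus after 20 min compound exposure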
Kir21 block: Kir2.1 (mouse) channel inhibition | P35561 | HEK293-Kir2.1, FluxOR thallium flux fluorescence; stronger effect = lower value | B-score at 10 µM | hit rate 0.85% among 310,000 | AID 1672;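 active means fluorescence ratio B-score at or below minus 3 SD of library scores, with starting-brightness B-score within 2 SD, cut at about -4.2 in these data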;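 further: channel flux triggered by added potassium and thallium sulfate stimulus; B-score of peak minus minimum fluorescence over baseline after thallium stimulus; more negative B-score means stronger Kir2.1 block with less thallium influx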
KCNK3 block: human KCNK3 channel inhibition, primary screen; O14649; CHO-KCNK3 thallium flux, FluxOR fluorescence; stronger effect = lower value; B-score at 10 µM; hit rate 0.84% among 340,000;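 active means B-score under library mean minus 4 SD, starting fluorescence ratio at most library mean plus 5 SD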;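 further: more negative B-score means stronger inhibition of thallium flux through KCNK3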
KCNK9 block: inhibitors of human KCNK9 two-pore domain potassium channel; Q9NPC2; HEK293 KCNK9, FluxOR thallium flux fluorescence; stronger effect = lower value; B-score at 10 µM; hit rate 1.2% among 310,000;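 active means ratio B-score over 3 SD below the library mean, with starting fluorescence within 5 SD of its mean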;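 further: negative B-score means less thallium flux so channel inhibition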
KCNK9 inh conf: human KCNK9 inhibitor confirmation; inhibition, % at 10 µM; HEK293 KCNK9 cells, FluxOR thallium flux fluorescence; hit rate 43% among 4,900; shares compounds with KCNK9 block; AID 492992;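 active means thallium signal inhibited by more than 5 SD of the compound-free buffer control wells, on both duplicate plates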;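 further: 0% = assay buffer control wells without compound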
Kir2-1 spec: tests whether KCNK9 modulators also affect mouse Kir2.1; shares compounds with KCNK9 block; Kir2.1 cells, FluxOR thallium flux fluorescence; inhibition, % at 10 µM; hit rate 4% among 4,900; AID 492993;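 active means thallium signal drop more than 5 SD beyond the mean of the no-compound control wells, seen in both duplicate plates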;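 further: signal is fluorescence rise after thallium addition divided by baseline fluorescence; plate controls were assay buffer only for no effect and full block by chlorpromazine control for full effect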
KCNK9 uninduced: second counter-screen for KCNK9 modulators: effect in non-induced cells | shares compounds with KCNK9 block | non-induced KCNK9-HEK293, FluxOR thallium flux | inhibition, % at 10 µM | hit rate 40% among 4,900 | AID 492997;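 active means thallium signal drop beyond 5 SD of the untreated control mean, on both duplicate plates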;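 further: plate controls were buffer only IC0 wells for no effect and SID17386958 at its maximal inhibitory level for full effect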
KCNK3 inh conf: confirmation of human KCNK3 two-pore domain potassium channel inhibitors. hit rate 99% among 2,400. shares compounds with KCNK3 block. CHO-KCNK3 thallium flux, FluxOR fluorescence; 0% buffer, 100% carvedilol maximal block. ratio percent of control, % at 10 µM;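 active means ratio percent of control, averaged over triplicates, above buffer control mean plus 5 SD, cut at about 64% in these data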;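 further: ratio is the fluorescence rise from min to max over baseline after thallium stimulus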
KCNK3 noninduced: counter-screen for KCNK3 inhibitors: effect in non-induced cells; shares compounds with KCNK3 block; non-induced KCNK3 parental cells, FluxOR thallium flux; stronger effect = lower value; thallium flux ratio (lower = more inhibition) at 10 µM; hit rate 40% among 2,400;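 active means thallium flux ratio, averaged over three wells, more than 5 SD below the buffer control mean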;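 further: host cells are CHO cells without KCNK3 induction; ratio is peak minus trough fluorescence over baseline then normalized to buffer controls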
The depositor's hits bear a star; i = inactive; . = no result shown. The list is not random: actives were taken first. Their share in the collection is about 3.7%.

SMILES	KCNQ1 act	hERG protect	KCNQ1 block	Kir21 block	KCNK3 block	KCNK9 block	KCNK9 inh conf	Kir2-1 spec	KCNK9 uninduced	KCNK3 inh conf	KCNK3 noninduced
COc1ccc(C2CC(c3ccc4ccccc4c3)=NN2C(=O)CNC2CCCCC2)cc1 (stereo unspecified)	i	-29.5	i	-1.51	-10.6*	-8.9*	44.5%*	i	29.5%*	132.7*	i
CCCCC(=O)Nc1ccc(NC(=S)NC(=O)c2ccco2)cc1OC	i	-4.3	i	0.72	i	i	.	.	.	.	.
N#CCC(=O)Nc1ccc(C(=O)OCc2ccccc2Oc2ccccc2)cc1	i	-13.9	i	1.2	-10.2*	-10.7*	57.5%*	i	25.0%*	115.0*	0.151*
CCCCN(CCCC)S(=O)(=O)c1ccc(NC(=O)c2cccs2)cc1	i	-18.8	i	0.2	i	-8.64*	48.0%*	i	44.0%*	120.7*	0.154*
Cc1ccc2nc3sc(C(=O)N4CCCc5ccccc54)c(N)c3cc2c1	i	-19.5	i	-1.16	-9.05*	-11.2*	53.0%*	i	51.5%*	135.3*	0.0833*
CCCn1c(=O)c(C(=O)Nc2ccccc2C(=O)OCC)c(O)c2ccccc21	i	-10.8	i	-0.19	-8.87*	-9.16*	53.5%*	i	37.5%*	91.7*	i
COc1ccc(S(=O)(=O)N2CCN(c3cnccn3)CC2)cc1OC	.	.	.	.	i	.	.	.	.	.	.
CC(O)CNc1nc2sc3c(c2c(=O)n1Cc1ccco1)CCCCC3 (stereo unspecified)	i	-8.8	i	0.01	i	i	.	.	.	.	.
O=S(Cc1cc(Oc2ccccc2)nc(-c2ccccc2)n1)c1ccccc1 (stereo unspecified)	i	-10.9	i	1.63	-9.96*	-18.1*	70.0%*	i	37.0%*	115.0*	i
CCN(C(=O)COC(=O)c1nn(-c2ccccc2)c(=O)c2ccccc12)C1CCS(=O)(=O)C1 (stereo unspecified)	i	-14.0	i	1.12	i	i	.	.	.	.	.
Cc1ccccc1NC(=O)CSc1ccncc1	i	-3.8	i	2	i	i	.	.	.	.	.
COC(=O)C1(C)NC(c2ccc(O)cc2)C2C(=O)N(c3ccc(C)cc3)C(=O)C21 (stereo unspecified)	i	-3.1	i	0.71	i	i	.	.	.	.	.
Cc1sc2ncnc(N3CCCCC3C)c2c1C (stereo unspecified)	i	-13.9	i	-1.41	i	i	.	.	.	.	.
CC1CCCCN1S(=O)(=O)c1ccc(NC(=O)c2cccs2)cc1 (stereo unspecified)	i	-11.9	i	-1.48	i	-8.68*	41.0%*	i	i	88.3*	i
O=C1NC(=S)S/C1=C\c1cc2ccccc2nc1N1CCCCC1	i	-6.3	i	0.54	i	i	.	.	.	.	.
CCOC(=O)C1CCN(C(c2cccnc2)c2c(NC(=O)c3ccco3)sc(C)c2C)CC1 (stereo unspecified)	i	-17.4	i	-0.09	-10.7*	-18.6*	66.5%*	i	40.0%*	136.3*	0.114*
Cn1ncc(C#N)c1/N=C/N(Cc1ccccc1)Cc1ccccc1	i	-10.5	i	0.37	-8.86*	-15.4*	36.0%*	i	29.0%*	113.7*	0.156*
CC(Oc1ccc(Cl)cc1)c1ccnn1S(=O)(=O)c1ccc(Cl)cc1 (stereo unspecified)	i	-11.8	i	0.31	-13.5*	-14.9*	58.0%*	44.5%*	58.0%*	113.7*	0.156*
COc1ccc(C2CC2/C(C)=N/OC(=O)c2ccc(F)cc2)cc1 (stereo unspecified)	i	-8.8	i	-0.04	i	i	i	i	i	.	.
CC(C)N(Cc1nc(-c2ccc(Cl)cc2)no1)C(=O)CCC1CCCC1	i	-20.0	i	-0.02	-10.9*	-13.9*	65.5%*	i	42.0%*	117.7*	i
N#Cc1cccc(C(c2nnnn2C2CCCC2)N2CCC(Cc3ccccc3)CC2)c1 (stereo unspecified)	i	-16.2	i	0.11	-11*	-12.1*	58.5%*	i	30.0%*	112.0*	0.152*
O=C(Nc1ccccc1N1CCN(c2ccc(F)cc2)CC1)c1ccccc1	i	-3.8	i	-1.54	-13.9*	-10.3*	i	i	29.0%*	124.7*	0.148*
CCCCCCCCNC(=O)/C(C#N)=C/c1ccc(SC)cc1	i	-3.7	i	-0.01	i	i	i	i	i	.	.
Cc1onc(-c2ccccc2Cl)c1C(=O)N(Cc1nc(-c2ccccc2)no1)C1CCCCC1	i	-10.4	i	0.94	i	-9.66*	29.5%*	i	31.5%*	90.3*	0.148*
Cc1cc(OCC(=O)N2CCc3ccccc3C2)c2c(-c3ccccc3)cc(=O)oc2c1	i	-3.3	i	-0.09	-10.8*	i	i	i	i	98.7*	i
SMILES	KCNQ1 act	hERG protect	KCNQ1 block	Kir21 block	KCNK3 block	KCNK9 block	KCNK9 inh conf	Kir2-1 spec	KCNK9 uninduced	KCNK3 inh conf	KCNK3 noninduced
O=C(CN1C(=O)S/C(=C\c2ccc(Cl)cc2)C1=O)NCCCn1ccnc1	i	-11.3	i	-2.27	i	i	.	.	.	.	.
Cc1cc(Cl)ccc1C(=O)C1CCCN(C(=O)c2cncs2)C1 (stereo unspecified)	i	-3.7	i	-1.13	i	i	.	.	.	.	.
CC(=O)N(C)C1=C(O)c2ccccc2C(=O)C1=O	i	-8.5	i	0.7	i	i	.	.	.	.	.
O=C(CSc1nncc2ccccc12)N1CCOCC1	i	-11.9	i	0.05	i	i	.	.	.	.	.
Cc1ccc(CN2CCCN(Cc3c(F)cccc3Cl)S2(=O)=O)cc1	i	-4.7	i	-0.13	-10.1*	-13.9*	60.0%*	i	43.0%*	113.0*	i
CC(NC(=O)CCCCCCN1C(=O)c2ccccc2C1=O)c1ccc2c(c1)CCCC2 (stereo unspecified)	i	-3.6	i	0.43	i	i	i	i	i	.	.
Cc1nc(Nc2ccc(Cl)cc2Cl)sc1C(=O)Nc1ccccc1	i	-6.2	i	-0.52	i	i	i	i	i	.	.
